The values that follow come from PubChem BioAssay AID588621 (Sanford-Burnham Center for Chemical Genomics, 2011).

The whole screen tested about 360,000 compounds, of which about 890 (0.25%) were called active. This excerpt belongs to a sample that is enriched for actives. Values without a mark were called inactive.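 Rule for the calls: active = inhibition at 20 µM, scaled per plate between control wells, above about 37% (limit read from the data); inactive = the rest.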

Chain of Tyrosine-protein phosphatase non-receptor type 5 (Homo sapiens) (P54829 whole entry, looked up): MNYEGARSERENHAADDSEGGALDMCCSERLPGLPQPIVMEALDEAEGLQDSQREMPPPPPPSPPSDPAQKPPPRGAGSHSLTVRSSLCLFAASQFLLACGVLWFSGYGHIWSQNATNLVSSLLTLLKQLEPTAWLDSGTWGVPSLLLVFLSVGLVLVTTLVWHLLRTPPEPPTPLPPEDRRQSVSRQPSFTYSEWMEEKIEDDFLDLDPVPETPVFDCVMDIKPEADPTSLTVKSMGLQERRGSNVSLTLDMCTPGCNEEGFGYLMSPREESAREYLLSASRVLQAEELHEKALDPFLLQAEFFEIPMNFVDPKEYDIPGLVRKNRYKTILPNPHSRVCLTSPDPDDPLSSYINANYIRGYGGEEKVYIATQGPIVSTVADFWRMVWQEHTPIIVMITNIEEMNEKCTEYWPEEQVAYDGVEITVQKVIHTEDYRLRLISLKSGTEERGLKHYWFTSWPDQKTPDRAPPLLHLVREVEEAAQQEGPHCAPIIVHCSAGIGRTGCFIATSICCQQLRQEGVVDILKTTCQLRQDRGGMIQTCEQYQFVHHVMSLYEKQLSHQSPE

This experiment addresses Tyrosine-protein phosphatase non-receptor type 5 (Homo sapiens) (UniProt P54829). The experiment in a line: inhibition of human PTPN5 enzyme activity – biochemical, fluorescence intensity, uHTS, primary screen (AID 588621).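 Note: 0% = DMSO with enzyme and substrate and 100% = substrate only without enzyme.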 As to conditions: recombinant STEP, OMFP fluorogenic substrate, at 20 µM, active compounds read high. A digest of the protocol: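 Test system: STEP tyrosine phosphatase / Reagent: OMFP at 25 µM / Doses: 20 µM, 1% DMSO / Read-out: percent inhibition scaled to no-enzyme and uninhibited-enzyme controls, plate-pattern corrected / Detection: FITC-channel fluorescence of OMFP product / Medium: Bis-Tris buffer pH 6.0, 2.5 mM DTT, 0.005% Tween 20 / Schedule: 20 min at room temperature, dark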
On to `COc1ccc(N2C(=O)/C(=C/c3ccco3)C(=O)NC2=S)cc1`, for which the inhibition was 63.7% (active). Then `CC1CC=CCC12C(=O)NC(=S)NC2=O` (stereo not given), with 0%; and `CN(C)CCN(CC1CCCN(Cc2ccccc2F)C1)C(=O)Cc1ccc(F)c(F)c1` (stereo not given), with -2%; and `O=C(c1cc2nc(-c3ccccc3)cc(-c3ccccc3)n2n1)N1CCC2(CC1)OCCO2`, with 0.4%. As to `COc1ccc(-n2c(-c3ccccc3)nc3ccccc3c2=O)cc1`, the inhibition was -0.9%.
